Laboratory results published in ChEMBL document CHEMBL5131562, “1,3-Dioxane-Linked Novel Bacterial Topoisomerase Inhibitors: Expanding Structural Diversity and the Antibacterial Spectrum” (ACS Med Chem Lett, 2022).
In brackets after ≈: the same amount, converted by molar mass.

Assays:
[1] = test system: Neisseria gonorrhoeae; test: Antimicrobial activity against wild type Neisseria gonorrhoeae P strain incubated for 20 to 24 hrs by CLSI protocol based broth microdilution method; type: functional; details: time 20-24 hrs
[2] = test system: Staphylococcus aureus; test: Antibacterial activity against Staphylococcus aureus 3527 by CLSI method; type: functional
[3] = test system: Staphylococcus aureus; test: Selectivity ratio of IC50 for inhibition of Staphylococcus aureus DNA topoisomerase 4 decatenation activity to IC50 for inhibition of Staphylococcus aureus DNA gyrase supercoiling activity
[4] = test system: Neisseria gonorrhoeae; test: Antimicrobial activity against wild type Neisseria gonorrhoeae F strain incubated for 20 to 24 hrs by CLSI protocol based broth microdilution method; type: functional; details: time 20-24 hrs
[5] = test system: Neisseria gonorrhoeae; test: Antimicrobial activity against wild type Neisseria gonorrhoeae ATCC 49226 incubated for 20 to 24 hrs by CLSI protocol based broth microdilution method; type: functional; details: time 20-24 hrs
[6] = test system: Neisseria gonorrhoeae; test: Antimicrobial activity against Neisseria gonorrhoeae G strain harbouring type 2 topoisomerase GyrA S91F and ParE G410V mutant incubated for 20 to 24 hrs by CLSI protocol based broth microdilution method; type: functional; details: time 20-24 hrs
[7] = Cytotoxicity activity against human K562 cells assessed as inhibition of cellular growth; type: toxicity, cell-based
Method in brief: (§1)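 Human K562 leukemia cells were tested alongside K/VP.5, an etoposide-resistant clonal subline derived from them that has reduced levels of human topoisomerase IIα. Cell growth inhibition was expressed as an IC50.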

[8] = test system: Staphylococcus aureus; test: Antibacterial activity against Staphylococcus aureus ATCC 29213 by CLSI method; type: functional
[9] = test system: Staphylococcus aureus; test: Antibacterial activity against cystic fibrosis isolate Staphylococcus aureus by CLSI method; type: functional
[10] = Metabolic stability in mouse liver microsomes assessed as half life; type: ADME, Microsome
[11] = Cytotoxicity activity against human K/VP.5 cells assessed as inhibition of cellular growth; type: toxicity, cell-based; method in brief: as §1
[12] = test system: Staphylococcus aureus; test: Antibacterial activity against Staphylococcus aureus harbouring GyrA D83N mutant by CLSI method; type: functional
[13] = test system: Neisseria gonorrhoeae; test: Antimicrobial activity against wild type Neisseria gonorrhoeae Y strain harbouring type 2 topoisomerase GyrA S91F, D95G and ParC S87R mutant incubated for 20 to 24 hrs by CLSI protocol based broth microdilution method; type: functional; details: time 20-24 hrs
[14] = test system: Neisseria gonorrhoeae; test: Antimicrobial activity against Neisseria gonorrhoeae K strain harbouring type 2 topoisomerase GyrA S91F, D95N and ParC S87R, S88P mutant incubated for 20 to 24 hrs by CLSI protocol based broth microdilution method; type: functional; details: time 20-24 hrs
[15] = test system: Staphylococcus aureus; test: Antibacterial activity against methicillin-resistant Staphylococcus aureus USA300 by CLSI method; type: functional
[16] = target: DNA gyrase (Staphylococcus aureus, UniProt P0A0K8+P20831); test: Inhibition of Staphylococcus aureus DNA gyrase supercoiling activity incubated for 25 min by ethidium bromide/bromophenol blue staining based agarose gel electrophoresis analysis; type: protein-complex assay
[17] = test system: Neisseria gonorrhoeae; test: Antimicrobial activity against wild type Neisseria gonorrhoeae O strain incubated for 20 to 24 hrs by CLSI protocol based broth microdilution method; type: functional; details: time 20-24 hrs
[18] = target: hERG (KCNH2) (Homo sapiens, UniProt Q12809); test: Inhibition of hERG cardiac ion channel at 200 uM relative to control; type: toxicity
Method in brief: (§2)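 hERG channel inhibition was run by a contract lab. […] Determinations were made in duplicate or triplicate (n = 2 or 3).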

[19] = target: Voltage-gated inwardly rectifying potassium channel KCNH2 (Homo sapiens, UniProt Q12809); test: Inhibition of hERG cardiac ion channel; type: toxicity; method in brief: as §2
[20] = test system: Neisseria gonorrhoeae; test: Antimicrobial activity against wild type Neisseria gonorrhoeae V strain harbouring type 2 topoisomerase GyrA S91F, D95G and ParC S87R mutant incubated for 20 to 24 hrs by CLSI protocol based broth microdilution method; type: functional; details: time 20-24 hrs
[21] = target: Topoisomerase IV (Staphylococcus aureus, UniProt P0C1S7+P0C1U9); test: Inhibition of Staphylococcus aureus DNA topoisomerase 4 decatenation activity using kDNA as substrate incubated for 10 to 20 min by ethidium bromide/bromophenol blue staining based agarose gel electrophoresis analysis; type: protein-complex assay
[22] = test system: Neisseria gonorrhoeae; test: Antimicrobial activity against Neisseria gonorrhoeae G strain harbouring type 2 topoisomerase GyrA S91F and ParE G410V mutant incubated for 20 hrs by agar dilution method; type: functional
[23] = test system: Neisseria gonorrhoeae; test: Antimicrobial activity against Neisseria gonorrhoeae L strain harbouring type 2 topoisomerase GyrA S91F,D95N and ParC D86N,S88P mutant incubated for 20 hrs by agar dilution method; type: functional
[24] = Inhibition of Neisseria gonorrhoeae DNA topoisomerase 4 decatenation activity using kDNA as substrate incubated for 10 to 20 min by ethidium bromide/bromophenol blue staining based agarose gel electrophoresis analysis
Method in brief: (§3)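 The N. gonorrhoeae enzymes were assayed separately: supercoiling by DNA gyrase, and decatenation of kDNA by topoisomerase IV. Concentration–response data were collected over at least three independent experiments and summarized with standard deviation, and IC50 values were derived.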

[25] = Inhibition of Neisseria gonorrhoeae DNA gyrase supercoiling activity incubated for 25 min by ethidium bromide/bromophenol blue staining based agarose gel electrophoresis analysis; method in brief: as §3
[26] = test system: Neisseria gonorrhoeae; test: Antimicrobial activity against Neisseria gonorrhoeae M strain harbouring type 2 topoisomerase GyrA S91F,D95G mutant incubated for 20 hrs by agar dilution method; type: functional
[27] = test system: Neisseria gonorrhoeae; test: Antimicrobial activity against wild type Neisseria gonorrhoeae ATCC 49226 incubated for 20 hrs by agar dilution method; type: functional

SMILES	MIC [1]	MIC [2]	Ratio IC50 [3]	MIC [4]	MIC [5]	MIC [6]	IC50 [7]	MIC [8]	MIC [9]	half-life [10]	IC50 [11]	MIC [12]	MIC [13]	MIC [14]	MIC [15]	IC50 [16]	MIC [17]	IC50 [19]	MIC [20]	IC50 [21]	also measured
O=c1ccc2ncc(F)c3c2n1CC3C[C@H]1OC[C@H](NCc2cc3c(nn2)OCCS3)CO1 (some centres not stated)	32 µg/mL (≈ 67.9 µM)	4 µg/mL (≈ 8.48 µM)	5.6	8 µg/mL (≈ 17 µM)	32 µg/mL (≈ 67.9 µM)	> 32 µg/mL	98 µM	2 µg/mL (≈ 4.24 µM)	2 µg/mL (≈ 4.24 µM)	1.88 h	197 µM	> 8 µg/mL	8 µg/mL (≈ 17 µM)	32 µg/mL (≈ 67.9 µM)	4 µg/mL (≈ 8.48 µM)	1.8 µM	32 µg/mL (≈ 67.9 µM)	> 200 µM	4 µg/mL (≈ 8.48 µM)	10 µM	inhibition at 200 µM [18]: 23%
COc1ccc2ncc(F)c(C[C@H](O)[C@H]3OC[C@H](NCc4ccc5c(n4)NC(=O)CS5)CO3)c2n1	≤ 0.03 µg/mL	–	–	≤ 0.03 µg/mL	≤ 0.03 µg/mL	≤ 0.03 µg/mL	–	–	–	–	–	–	≤ 0.03 µg/mL	≤ 0.03 µg/mL	–	–	≤ 0.03 µg/mL	–	≤ 0.03 µg/mL	–	MIC [22]: 1 µg/mL (≈ 1.99 µM); MIC [23]: 1 µg/mL (≈ 1.99 µM); IC50 [24]: 3.6 µM; IC50 [25]: 0.39 µM; MIC [26]: 0.5 µg/mL (≈ 0.997 µM); MIC [27]: 0.25 µg/mL (≈ 0.498 µM)
O=c1ccc2ccc(F)c3c2n1CC3C[C@H]1OC[C@H](NCc2cc3c(nn2)OCCO3)CO1 (some centres not stated)	32 µg/mL (≈ 70.4 µM)	4 µg/mL (≈ 8.8 µM)	2.8	16 µg/mL (≈ 35.2 µM)	32 µg/mL (≈ 70.4 µM)	> 32 µg/mL	156 µM	2 µg/mL (≈ 4.4 µM)	1 µg/mL (≈ 2.2 µM)	1.7 h	171 µM	> 8 µg/mL	32 µg/mL (≈ 70.4 µM)	> 32 µg/mL	4 µg/mL (≈ 8.8 µM)	3.5 µM	32 µg/mL (≈ 70.4 µM)	> 200 µM	32 µg/mL (≈ 70.4 µM)	9.7 µM	inhibition at 200 µM [18]: 21%
COc1ccc2ncc(F)c(C[C@H](O)[C@H]3OC[C@H](NC(=O)c4ccc5c(n4)NC(=O)CS5)CO3)c2n1	≤ 0.015 µg/mL	≤ 0.06 µg/mL	2.8	≤ 0.015 µg/mL	≤ 0.015 µg/mL	0.12 µg/mL (≈ 0.233 µM)	7.5 µM	0.06 µg/mL (≈ 0.116 µM)	≤ 0.06 µg/mL	0.0903 h	> 100 µM	0.25 µg/mL (≈ 0.485 µM)	≤ 0.015 µg/mL	≤ 0.015 µg/mL	≤ 0.06 µg/mL	0.15 µM	≤ 0.015 µg/mL	> 100 µM	≤ 0.015 µg/mL	0.42 µM	MIC [22]: 0.25 µg/mL (≈ 0.485 µM); MIC [23]: 0.5 µg/mL (≈ 0.97 µM); IC50 [24]: 27 µM; IC50 [25]: 0.64 µM; MIC [26]: 0.12 µg/mL (≈ 0.233 µM); MIC [27]: 0.12 µg/mL (≈ 0.233 µM)
